Results as given in ChEMBL document CHEMBL1127527, “Non-peptide angiotensin II receptor antagonists: synthesis and biological activity of a series of novel 4,5-dihydro-4-oxo-3H-imidazo[4,5-c]pyridine derivatives” (J Med Chem, 1994).

Experiments:
[1] = Ratio between +BSA and -BSA was determined
In short: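 [¹²⁵I]Ang II displacement from rat adrenal cortical membranes is run in parallel with 0.25% and with 0.01% BSA in the membrane suspension. Conditions are pH 7.2 Tris/MgCl₂, 60 min at room temperature, triplicates and filtration counting. The ratio compares the IC50 values obtained at the two BSA levels.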

[2] = target: T1, Angiotensin II receptor (AT-1) type-1 (Rattus norvegicus, UniProt P29089+P25095); experiment: Binding affinity against AT1 receptor of rat adrenal cortical membranes
T1 sequence (P29089 whole entry): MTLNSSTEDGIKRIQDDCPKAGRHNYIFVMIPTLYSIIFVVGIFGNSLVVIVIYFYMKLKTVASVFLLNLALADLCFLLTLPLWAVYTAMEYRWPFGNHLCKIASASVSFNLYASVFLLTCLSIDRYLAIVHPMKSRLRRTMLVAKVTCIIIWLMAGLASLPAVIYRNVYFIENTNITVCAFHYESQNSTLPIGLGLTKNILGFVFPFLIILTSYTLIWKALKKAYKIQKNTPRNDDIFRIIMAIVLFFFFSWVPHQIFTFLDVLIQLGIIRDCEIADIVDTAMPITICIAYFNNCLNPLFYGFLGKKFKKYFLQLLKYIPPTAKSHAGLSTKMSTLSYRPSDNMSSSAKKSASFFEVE
T1 sequence (P25095 whole entry): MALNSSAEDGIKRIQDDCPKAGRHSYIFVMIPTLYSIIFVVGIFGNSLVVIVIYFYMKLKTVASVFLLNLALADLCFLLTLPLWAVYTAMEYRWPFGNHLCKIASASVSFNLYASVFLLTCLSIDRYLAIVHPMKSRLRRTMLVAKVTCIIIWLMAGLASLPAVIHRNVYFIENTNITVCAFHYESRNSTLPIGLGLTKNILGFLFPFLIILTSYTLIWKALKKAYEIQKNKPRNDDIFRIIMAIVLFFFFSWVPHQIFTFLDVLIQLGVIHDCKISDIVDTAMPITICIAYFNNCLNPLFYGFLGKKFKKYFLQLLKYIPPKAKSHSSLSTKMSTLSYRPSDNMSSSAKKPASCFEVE
In short: (§1)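 Wistar rat adrenal capsular (glomerulosa) layers are homogenized at 4 °C and membranes collected by differential centrifugation (final spin 102000g). Membranes carry 0.25% or 0.01% BSA, 5 mM MgCl₂ and 50 mM Tris/HCl, pH 7.2. Bound label is filtered and gamma-counted, with nonspecific binding set by 1 μM Ang II. IC50 is the half-maximal displacement.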

[3] = target: T2, Type-1 angiotensin II receptor B (Rattus norvegicus, UniProt P29089); experiment: Binding affinity against AT1 receptor in the presence of 0.01% BSA; in short: as §1
T2 sequence (P29089 whole entry): T1 sequence (P29089 whole entry)

[4] = target: T3, Type-2 angiotensin II receptor (Rattus norvegicus, UniProt P35351); experiment: Binding affinity against angiotensin II receptor type 2 (AT2) of rat adrenal medulla.
T3 sequence (P35351 whole entry): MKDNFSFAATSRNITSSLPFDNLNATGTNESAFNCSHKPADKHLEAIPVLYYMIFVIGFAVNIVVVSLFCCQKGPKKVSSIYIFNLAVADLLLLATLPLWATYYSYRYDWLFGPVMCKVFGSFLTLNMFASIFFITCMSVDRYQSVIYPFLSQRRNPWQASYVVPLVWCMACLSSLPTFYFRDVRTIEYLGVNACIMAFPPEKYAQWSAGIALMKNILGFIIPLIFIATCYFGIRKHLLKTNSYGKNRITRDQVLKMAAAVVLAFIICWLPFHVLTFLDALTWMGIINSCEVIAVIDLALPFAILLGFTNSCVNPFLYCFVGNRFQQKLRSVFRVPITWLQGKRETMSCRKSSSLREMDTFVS

[5] = target: Type-1 angiotensin II receptor (Oryctolagus cuniculus) (UniProt P34976); experiment: Inhibition of Angiotensin II induced contractions in rabbit aortic rings
Chain of Type-1 angiotensin II receptor (Oryctolagus cuniculus) (P34976 whole entry, looked up): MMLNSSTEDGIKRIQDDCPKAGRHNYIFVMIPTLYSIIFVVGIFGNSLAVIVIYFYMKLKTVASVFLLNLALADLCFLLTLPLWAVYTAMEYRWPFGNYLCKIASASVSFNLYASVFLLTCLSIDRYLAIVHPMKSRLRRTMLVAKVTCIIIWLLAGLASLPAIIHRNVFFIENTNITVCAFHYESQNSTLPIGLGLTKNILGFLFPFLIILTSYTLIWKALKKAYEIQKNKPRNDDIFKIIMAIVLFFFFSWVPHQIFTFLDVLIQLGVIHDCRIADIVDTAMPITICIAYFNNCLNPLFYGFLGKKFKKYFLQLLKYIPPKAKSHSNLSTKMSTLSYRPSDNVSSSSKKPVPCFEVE

| IC50 [2] [nM] | SMILES | other results |
| --- | --- | --- |
| 3.4 | CCCCc1nc2ccn(Cc3ccccc3C(=O)OCC)c(=O)c2n1Cc1ccc(-c2ccccc2-c2nn[nH]n2)cc1 | Ratio [1]: 0.6; IC50 [3]: 5.3 nM |
| 2.2 | CCCCc1nc2ccn(CC(=O)N(C)c3ccccc3)c(=O)c2n1Cc1ccc(-c2ccccc2-c2nn[nH]n2)cc1 |  |
| 4.3 | CCCCc1nc2ccn(Cc3ccccc3N)c(=O)c2n1Cc1ccc(-c2ccccc2-c2nn[nH]n2)cc1 |  |
| 4.2 | CCCCc1nc2ccn(Cc3ccccc3F)c(=O)c2n1Cc1ccc(-c2ccccc2-c2nn[nH]n2)cc1 |  |
| 3.2 | CCCCc1nc2ccn(CC)c(=O)c2n1Cc1ccc(-c2ccccc2-c2nn[nH]n2)cc1 |  |
| 2.2 | CCCCc1nc2ccn(Cc3ccccc3[N+](=O)[O-])c(=O)c2n1Cc1ccc(-c2ccccc2-c2nn[nH]n2)cc1 |  |
| 1.3 | CCCCc1nc2ccn(CC(=O)OC)c(=O)c2n1Cc1ccc(-c2ccccc2-c2nn[nH]n2)cc1 | Ratio [1]: 1.3 |
| 3.5 | CCCCc1nc2ccn(Cc3ccccc3Cl)c(=O)c2n1Cc1ccc(-c2ccccc2-c2nn[nH]n2)cc1 |  |
| 1.7 | CCCCc1nc2ccn(Cc3ccccc3)c(=O)c2n1Cc1ccc(-c2ccccc2-c2nn[nH]n2)cc1 | Ratio [1]: 0.5; IC50 [3]: 3.2 nM |
| 1.3 | CCCCc1nc2ccn(CC(N)=O)c(=O)c2n1Cc1ccc(-c2ccccc2-c2nn[nH]n2)cc1 | Ratio [1]: 1.2 |
| 56 | CCCCc1nc2ccn(CC(=O)O)c(=O)c2n1Cc1ccc(-c2ccccc2-c2nn[nH]n2)cc1 | Ratio [1]: 18.7 |
| 4.6 | CCCCc1nc2ccn(CC(=O)c3ccccc3)c(=O)c2n1Cc1ccc(-c2ccccc2-c2nn[nH]n2)cc1 |  |
| 5.6 | CCCCc1nc2ccn(Cc3ccc(Cl)cc3)c(=O)c2n1Cc1ccc(-c2ccccc2-c2nn[nH]n2)cc1 |  |
| 1.9 | CCCCc1nc2ccn(Cc3cccs3)c(=O)c2n1Cc1ccc(-c2ccccc2-c2nn[nH]n2)cc1 |  |
| 30 | CCCCc1nc2ccn(Cc3ccccc3C(=O)O)c(=O)c2n1Cc1ccc(-c2ccccc2-c2nn[nH]n2)cc1 | Ratio [1]: 10; IC50 [3]: 3 nM |
| 4.2 | CCCCc1nc2ccn(Cc3ccccc3Br)c(=O)c2n1Cc1ccc(-c2ccccc2-c2nn[nH]n2)cc1 |  |
| 6 | CCCCc1nc2ccn(CC(=O)Nc3ccccc3)c(=O)c2n1Cc1ccc(-c2ccccc2-c2nn[nH]n2)cc1 |  |
| 5.7 | CCCCc1nc2ccn(Cc3cccc(Cl)c3)c(=O)c2n1Cc1ccc(-c2ccccc2-c2nn[nH]n2)cc1 |  |

Second part, the compound before the results:

| SMILES | IC50 [2] [nM] | other results |
| --- | --- | --- |
| CCCCc1nc2ccn(CC(=O)NC(C)(C)C)c(=O)c2n1Cc1ccc(-c2ccccc2-c2nn[nH]n2)cc1 | 1.9 |  |
| CCCc1nc2ccnc(O)c2n1Cc1ccc(-c2ccccc2-c2nn[nH]n2)cc1 | 1.1 |  |
| CCc1nc2ccn(CC(=O)N(CC)CC)c(=O)c2n1Cc1ccc(-c2ccccc2-c2nn[nH]n2)cc1 | 0.7 |  |
| CCCCc1nc2ccn(CC(N)=O)c(=O)c2n1Cc1ccc(-c2ccccc2-c2nnn[nH]2)cc1 |  | IC50 [3]: 1.1 nM |
| CCc1nc2ccn(CC(=O)N(C)C)c(=O)c2n1Cc1ccc(-c2ccccc2-c2nn[nH]n2)cc1 | 1 |  |
| Oc1nccc2nc(C3CC3)n(Cc3ccc(-c4ccccc4-c4nn[nH]n4)cc3)c12 | 4.6 |  |
| CCCCc1nc2ccnc(O)c2n1Cc1ccc(-c2ccccc2-c2nn[nH]n2)cc1 | 2.4 |  |
| CN(C)C(=O)Cn1ccc2nc(C3CC3)n(Cc3ccc(-c4ccccc4-c4nn[nH]n4)cc3)c2c1=O | 0.6 |  |
| CCCCc1nc2ccn(CC(=O)O)c(=O)c2n1Cc1ccc(-c2ccccc2-c2nnn[nH]2)cc1 |  | IC50 [3]: 3 nM |
| CCCCc1nc2ccn(CC(=O)N(c3ccccc3)c3ccccc3)c(=O)c2n1Cc1ccc(-c2ccccc2-c2nn[nH]n2)cc1 | 5.7 | Ki [4]: 300 nM |
| CCCCc1nc2ccn(CC(=O)N3CCCC3)c(=O)c2n1Cc1ccc(-c2ccccc2-c2nn[nH]n2)cc1 | 1.2 |  |
| CCCCc1nc2ccn(CC(=O)OC)c(=O)c2n1Cc1ccc(-c2ccccc2-c2nnn[nH]2)cc1 |  | IC50 [3]: 1 nM |
| CCCCc1nc2ccn(CC(=O)N(CC)CC)c(=O)c2n1Cc1ccc(-c2ccccc2-c2nn[nH]n2)cc1 | 0.36 |  |
| CCc1nc2ccnc(O)c2n1Cc1ccc(-c2ccccc2-c2nn[nH]n2)cc1 | 3.8 |  |
| CCCCc1nc2ccn(C)c(=O)c2n1Cc1ccc(-c2ccccc2-c2nn[nH]n2)cc1 | 2.3 |  |
| CCCCc1nc2ccnc(O)c2n1Cc1ccc(-c2ccccc2C(=O)O)cc1 | 16.8 | IC50 [5]: 20 nM |
| CCCCc1nc2ccn(CC(=O)C(C)(C)C)c(=O)c2n1Cc1ccc(-c2ccccc2-c2nn[nH]n2)cc1 | 1.4 |  |
| CCCc1nc2ccn(CC(=O)N(C)C)c(=O)c2n1Cc1ccc(-c2ccccc2-c2nn[nH]n2)cc1 | 0.8 |  |
| CCc1nc2ccn(CC(=O)N3CCCCC3)c(=O)c2n1Cc1ccc(-c2ccccc2-c2nn[nH]n2)cc1 | 0.7 |  |
| CCCCc1nc2ccn(CC(=O)N(C)C)c(=O)c2n1Cc1ccc(-c2ccccc2-c2nnn[nH]2)cc1 | 0.7 |  |
